High-throughput results from PubChem.
Calb FLC: C. albicans growth inhibition with fluconazole, primary screen, CaCi-2 strain, Alamar Blue fluorescence; 300,000 tested, 0.57% active; growth inhibition, % (test concentration not listed); AID 1979, 2009; C. albicans CaCi-2 (fluconazole-resistant clinical isolate) + fluconazole, 48 h;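 active means growth inhibition above about 58% in most replicates, limit read from the data, passing the limit was not always enough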;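 further: all wells also contain fluconazole at 8 µg/ml as a sub-toxic cotreatment; 0% = median of DMSO wells and 100% = median of geldanamycin control wells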
PHOSPHO1 block: PubChem AID 1565; Phosphoethanolamine/phosphocholine phosphatase (Homo sapiens), Q8TCT1; recombinant PHOSPHO1, absorbance phosphatase assay; inhibition, % at 13.3 µM; 290,000 tested, 1.1% active; in the data active means inhibition above about 60%
Target sequence (Q8TCT1 whole entry, looked up): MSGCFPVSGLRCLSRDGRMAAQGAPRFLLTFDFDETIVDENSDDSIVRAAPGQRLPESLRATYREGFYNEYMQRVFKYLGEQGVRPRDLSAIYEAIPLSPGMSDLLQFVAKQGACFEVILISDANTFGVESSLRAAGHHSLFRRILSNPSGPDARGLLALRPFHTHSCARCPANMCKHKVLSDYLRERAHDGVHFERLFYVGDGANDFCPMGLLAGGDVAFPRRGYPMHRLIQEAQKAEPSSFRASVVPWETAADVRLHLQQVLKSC
IMP-1 inh: IMP-1 metallo-beta-lactamase inhibitors, primary screen, biochemical, epi-absorbance readout, Pseudomonas aeruginosa enzyme; metallo-beta-lactamase IMP-1 (Pseudomonas aeruginosa); purified IMP-1, nitrocefin hydrolysis, epi-absorbance fluorescence; inhibition, % at 5.6 µM; 290,000 tested, 0.45% active; AID 1556, 2009;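 active means inhibition above the mean plus 3 SD of all compounds in the same screening run, cut at about 4.5% in these data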;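 further: 0% = IMP-1 with DMSO and 100% = DMSO wells lacking enzyme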
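System: purified recombinant IMP-1 beta-lactamase. Medium: Zinc- and detergent-supplemented HEPES buffer, pH 7.1. Compound: one 5.6 µM dose […]. Schedule: 15 min preincubation plus 25 min reaction at 25 °C. Technique: Epi-absorbance fluorescence, 480 nm excitation, 530 nm emission.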
ASAP1 inh: inhibitors of human ASAP1 ArfGAP activity, primary screen, biochemical, fluorescence polarization; Arf-GAP with SH3 domain, ANK repeat and PH domain-containing protein 1 (Homo sapiens), …; ASAP1-stimulated ARF1 GTP hydrolysis, GDP FP detection; inhibition, % at 16.5 µM; 360,000 tested, 0.19% active; AID 624377, 2012; in the data active means inhibition above about 25%;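 further: 0% = vehicle with enzyme and substrate and 100% = no enzyme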
ARFGAP1 inhibitor: inhibitors of rat ARFGAP1 GAP activity, primary screen, biochemical, fluorescence polarization, GDP tracer | ADP-ribosylation factor GTPase-activating protein 1 (Rattus norvegicus), Q62848 | 360,000 tested, 0.26% active | AID 651572, 2012 | Arfgap1-stimulated ARF1 GTP hydrolysis, GDP FP detection | inhibition, % at 16.5 µM;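 active means inhibition above a per-plate limit, mean inhibition of low control wells plus 3 SD, cut at about 25% in these data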;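 further: 0% = DMSO wells with enzyme and 100% = wells lacking Arfgap1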
Target sequence (Q62848 1-136 limits assumed): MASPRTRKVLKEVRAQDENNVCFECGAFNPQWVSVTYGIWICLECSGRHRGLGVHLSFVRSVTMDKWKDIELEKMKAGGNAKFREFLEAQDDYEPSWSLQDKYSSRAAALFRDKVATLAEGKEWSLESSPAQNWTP
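Material – truncated rat Arfgap1 GAP domain · Buffer or medium – HEPES-based buffer, pH 7.5 · Reagent – human ARF1(Δ1-17)-GTP substrate · Dosing – 16.5 µM single point, 1.26% DMSO · Schedule – GTP hydrolysis reaction 2 h at 25 °C · Technique – GDP detection by fluorescence polarization · Benchmarks – No-Arfgap1 wells (100%) versus DMSO full-reaction wells (0%) · Repeats – single replicate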
VIM-2 inh: VIM-2 metallo-beta-lactamase inhibitors, primary screen, biochemical, epi-absorbance readout, Pseudomonas aeruginosa enzyme; purified VIM-2, nitrocefin hydrolysis, epi-absorbance fluorescence; inhibition, % at 5.6 µM; 290,000 tested, 0.89% active;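 active means inhibition above the mean of all tested compounds plus 3 SD, cutoff set per screening run, cut at about 7.5% in these data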;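 further: red hydrolysis product quenches plate fluorescence so inhibitors raise well fluorescence; 0% = enzyme with DMSO and 100% = DMSO without enzyme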
* hit, by the source's call. In the library only some 2.6% were active in any assay of this set; here they are far more common.

CC(C)CCN1C(=O)c2ccc(C(=O)Nc3ccc(Br)cc3C(=O)O)cc2C1=O was read as Calb FLC 82.4*, PHOSPHO1 block 14.1, IMP-1 inh -0.9, ASAP1 inh -15.6, ARFGAP1 inhibitor -4.9 and VIM-2 inh 1.5.
Screening CCN(CC)c1ccc(C=C(c2nnnn2-c2ccc(C)cc2)c2nnnn2-c2ccc(C)cc2)cc1 returned Calb FLC -10.7, PHOSPHO1 block -9.0, IMP-1 inh 52.1*, ASAP1 inh -1.7, ARFGAP1 inhibitor 1.4 and VIM-2 inh -3.3.
Screening CCOC(=O)c1sc(NC(=O)C(CC)Sc2nnc3c4ccccc4n(C(C)C)c3n2)nc1C (stereo unspecified) returned PHOSPHO1 block 68.4*, IMP-1 inh -5.6, ASAP1 inh -1.4, ARFGAP1 inhibitor 1.8 and VIM-2 inh -4.8.
CNC(=O)c1c(N)sc2c1CCCCC2 was read as Calb FLC -9.0, PHOSPHO1 block 71.3*, IMP-1 inh -3.5 and VIM-2 inh -2.7.
`O=[N+]([O-])c1ccccc1-c1ccc(/C=N/n2cnnc2)o1` gave Calb FLC 2.4, PHOSPHO1 block -19.0, IMP-1 inh -3.4, ASAP1 inh 11.3, ARFGAP1 inhibitor -1.5 and VIM-2 inh 3.0.
Oc1ccc(N2CCN(c3ncnc4sc(-c5ccccc5)cc34)CC2)cc1 was read as Calb FLC 100.2*, PHOSPHO1 block 3.5, IMP-1 inh -1.9, ASAP1 inh -4.2, ARFGAP1 inhibitor 0.1 and VIM-2 inh 2.2.
For C[C@@H]1ON(C)[C@H]2C[C@H]3c4[nH]c5c(-c6ccc(F)cc6)cccc5c4CCN3C(=O)[C@@H]12 the results were ASAP1 inh 8.5 and ARFGAP1 inhibitor 0.4.
Screening CC(c1ccc(F)cc1)n1c(-c2ccc3ccccc3n2)n[nH]c1=S (stereo unspecified) returned Calb FLC 30.3, PHOSPHO1 block -4.6, IMP-1 inh -1.7, ASAP1 inh 1.9, ARFGAP1 inhibitor -0.5 and VIM-2 inh -2.5.
Screening C(=C\c1ccccc1)/CSc1nnc(-c2ccncc2)n1Cc1ccco1 returned Calb FLC -9.7, PHOSPHO1 block 64.1*, IMP-1 inh -1.4, ASAP1 inh -4.6, ARFGAP1 inhibitor -0.5 and VIM-2 inh -2.1.
`COc1cc(C(=O)NNC(=S)NC(=O)c2ccc(Cl)cc2)cc(OC)c1OC` gave Calb FLC -5.1, PHOSPHO1 block 69.0*, IMP-1 inh -1.5, ASAP1 inh 11.8, ARFGAP1 inhibitor -0.5 and VIM-2 inh -6.3.
Screening Cc1ccnc(NC(=O)c2ccc(S(=O)(=O)c3ccccc3)cc2)c1 returned Calb FLC -9.7, PHOSPHO1 block 61.0*, IMP-1 inh -2.4, ASAP1 inh 3.8, ARFGAP1 inhibitor 6.0 and VIM-2 inh -2.9.
`COc1cccc(-n2nc3c(=S)[nH]nc(C)c3c2C)c1` gave Calb FLC -6.1, PHOSPHO1 block 60.3*, IMP-1 inh -2.3, ASAP1 inh 0.0, ARFGAP1 inhibitor 4.4 and VIM-2 inh 1.9.
`O=[N+]([O-])c1ccc(O)c(Nc2ncnc3ccc(Br)cc23)c1` gave Calb FLC 85.1*, PHOSPHO1 block 50.7, IMP-1 inh -3.0, ASAP1 inh -3.3, ARFGAP1 inhibitor -4.5 and VIM-2 inh -3.0.
`CC(C(=O)NCCCc1ccccc1)n1cccc1C(=O)c1ccccc1` (stereo unspecified) gave Calb FLC 32.2, PHOSPHO1 block 69.7*, IMP-1 inh -1.0, ASAP1 inh -6.9, ARFGAP1 inhibitor -13.0 and VIM-2 inh -2.4.
Screening Cc1ccc(-n2nnnc2C(Cl)c2nnnn2-c2ccc(C)cc2)cc1 returned Calb FLC 96.0*, PHOSPHO1 block -3.4, IMP-1 inh -2.0, ASAP1 inh 4.4, ARFGAP1 inhibitor -0.8 and VIM-2 inh -5.8.
`Cc1cc(C)c(O)c(C(=O)CC2CC(=O)NC(=O)C2)c1` gave ASAP1 inh -5.0.
`COCC(=O)N(C)C[C@H]1Oc2cc(C#Cc3cccnc3)ccc2S(=O)(=O)N([C@H](C)CO)C[C@H]1C` gave ASAP1 inh -0.7 and ARFGAP1 inhibitor 3.2.
